RORA act = activators of orphan receptor RORA, primary screen, cell-based, luminescence; Nuclear receptor ROR-alpha (Homo sapiens), P35398; CHO-K1 Gal4-RORA LBD luciferase reporter; percent increase over mock-subtracted basal signal; activation, % at 10 µM; 65,000 compounds, 1.5% hits;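 active means activation above the mean of all tested compounds plus 3 SD, cut at about 49% in these data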
JNK3 blocker = JNK3 kinase activity inhibitors, primary screen, biochemical, human, purified enzyme; 60,000 compounds, 0.61% hits; Mitogen-activated protein kinase 10 (Homo sapiens), P53779; inhibition, % at 8 µM; HTS; in the data active means inhibition above about 17%
Target sequence (P53779 whole entry, looked up): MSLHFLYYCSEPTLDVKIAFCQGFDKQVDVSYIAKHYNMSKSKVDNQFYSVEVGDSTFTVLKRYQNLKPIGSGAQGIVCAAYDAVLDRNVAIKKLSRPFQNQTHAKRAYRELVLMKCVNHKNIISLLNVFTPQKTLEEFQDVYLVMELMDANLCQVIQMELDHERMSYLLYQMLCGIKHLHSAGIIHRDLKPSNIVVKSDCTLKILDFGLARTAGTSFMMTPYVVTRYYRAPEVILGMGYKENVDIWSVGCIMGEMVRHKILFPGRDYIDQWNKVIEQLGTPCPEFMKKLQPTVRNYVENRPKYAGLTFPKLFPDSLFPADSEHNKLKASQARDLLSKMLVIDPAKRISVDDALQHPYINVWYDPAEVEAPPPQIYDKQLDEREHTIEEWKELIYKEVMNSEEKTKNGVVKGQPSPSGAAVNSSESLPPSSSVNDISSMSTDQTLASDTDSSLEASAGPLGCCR
SF1 activator = activators of human SF-1, primary screen, cell-based, CHO-K1, Gal4-SF-1 LBD, luciferase luminescence; Steroidogenic factor 1 (Homo sapiens), Q13285; CHO-K1 Gal4-SF-1 LBD luciferase reporter; % increase over DMSO SF-1-specific signal; activation, % at 10 µM; 65,000 compounds, 1.9% hits; AID 522, 2006;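 active means activation above the mean activation of all tested compounds plus 3 SD, cut at about 50% in these data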
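material = CHO-K1 cells with Gal4–hSF-1 LBD chimera plus Gal4-driven luciferase | compound = 10 µM single point, 1% DMSO | incubation = 20 h compound exposure at 37 °C after 1 h cell settling | measured by = SteadyLite luciferase luminescence | evaluation = percent activation relative to DMSO median and mock-transfected background | control set = DMSO negative control and −SF1 background wells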
MT1-MMP txn act = MT1-MMP promoter reporter activation – cell-based, luciferase luminescence, primary screen; HT1080 MT1-MMP promoter luciferase reporter, overnight; stronger effect = higher value; activation factor at 10 µM; 86,000 compounds, 0.16% hits; AID 750, 2007;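 active means activation factor of at least 2 for MT1-MMP transcription at 10 µM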
Each line names hits and unclear results; the compound was inactive in the other large screens. Most compounds without a hit are left out; they make up all but 2.3% or so of the library.

COc1ccc(NC(=O)c2cc(-c3ccccc3OC)on2)cc1	RORA act 49
O=c1c2[nH]c3ccccc3c2ncn1Cc1ccncc1	none
NC(=O)c1cc(Br)cc2c3c([nH]c12)CCCC3	JNK3 blocker 55
CC(CNC(=O)C1CCCCC1C(=O)O)c1ccccc1 (stereo not drawn)	none (no result: RORA act, JNK3 blocker, SF1 activator)
Nc1c(-c2ccc(Cl)cc2)nnn1-c1ccccc1	RORA act 86.8, SF1 activator 60.7 (no result: JNK3 blocker)
CCCc1ccc(OCc2nc(-c3ccc(NC(=O)c4ccco4)cc3)no2)cc1	SF1 activator 50
Cc1nn(C(C)C(=O)O)c(=O)c2c1sc1ccccc12 (stereo not drawn)	JNK3 blocker 21
Cc1cccc(-n2ncc3c(NCCCN4CCCC4=O)ncnc32)c1	none (no result: RORA act, JNK3 blocker, SF1 activator)
Cc1c(C(=O)NCc2cccnc2)sc2nc(-c3ccccc3)cn12	RORA act 54 (no result: MT1-MMP txn act)
CN1CCN(C(=O)c2cccc(COc3cc(Cl)ccc3Cl)c2)CC1	SF1 activator 69
Nc1cc(N)nc(SCc2ccccc2)n1	SF1 activator 54.4
CC1(C)Cc2c(C#N)c(N3CCN(C(=O)c4ccccc4)CC3)nc(-c3ccco3)c2CS1	none
COC(=O)c1c(C)[nH]c(C(=O)OCc2ccc(F)cc2)c1C	SF1 activator 59.8
NC(=O)C1CCN(C(=O)Nc2ccccc2)CC1	none
CCN1C(=O)N(CC)C2C1N(C(C)=O)C(=O)N2C(C)=O (stereo not drawn)	none
O=c1c2[nH]c3cccc(Cl)c3c2ncn1Cc1ccncc1	JNK3 blocker 22.4
Cc1ccc(-c2noc(COc3ccccc3C)n2)cc1	none
Cc1cccc(OCCn2c(=O)sc3ccccc32)c1	none (no result: RORA act, JNK3 blocker, SF1 activator)
COC(=O)C1=C(CCc2ccccc2)NC(=O)NC1c1cccc([N+](=O)[O-])c1 (stereo not drawn)	none (no result: RORA act, JNK3 blocker, SF1 activator)
COc1ccc(-n2ncc3c(NCCN4CCOCC4)ncnc32)cc1	none (no result: RORA act, JNK3 blocker, SF1 activator)
CCN(Cc1ccncc1)S(=O)(=O)c1ccc(C(C)=O)cc1	none
O=C(c1cccs1)N1CCC(c2ccccc2)C1 (stereo not drawn)	RORA act 48.8
O=c1c2ccccc2nc2n1CCCCC2	none
COCCn1c(C)cc(C(=O)COC(=O)c2ccc(NC(=O)CC#N)cc2)c1C	none (no result: RORA act, JNK3 blocker, SF1 activator)
O=C(Nc1ccccc1)N1CCC(c2ccccc2)C1 (stereo not drawn)	SF1 activator 68.4
C=CCSc1nc(C)c2cc(C)cc(C)c2n1	none (no result: RORA act, JNK3 blocker, SF1 activator)
COc1ccc(C)cc1S(=O)(=O)N(CC(=O)N1CCCC1)c1ccccc1	none
Cc1cccc(-n2ccnc2SCC(=O)Nc2nccs2)c1	SF1 activator 60
Cc1ccc(C(=O)Nc2ncc(Cc3ccccc3)s2)o1	SF1 activator 61
c1csc(-c2cnc3ccccc3n2)c1	RORA act 95, JNK3 blocker 25, SF1 activator 50
Cc1cc(N2CCCCC2)n2ncc(-c3ccc(Cl)cc3)c2n1	RORA act 87, SF1 activator 62
Cc1ccc(C)c2c3c([nH]c12)-c1nonc1CC3	none (no result: RORA act, JNK3 blocker, SF1 activator)
COc1ccc(-c2noc(Cc3ccccc3OC)n2)cc1	none
Cc1cccc(OCCn2c(=O)n(C)c3ccccc32)c1	RORA act 67, SF1 activator 81
COC(=O)c1ccc(C(/C=C/[C@@H](C)CO)NC(=O)OCc2ccccc2)cc1 (stereo partly drawn)	none (no result: RORA act, JNK3 blocker, SF1 activator)
COC(=O)C1C(=O)NC(SC)=C(C#N)C1c1ccccc1F (stereo not drawn)	none
O=c1oc(-c2cccs2)nc2ccccc12	none (no result: RORA act, JNK3 blocker, SF1 activator)
Cc1c(OCC(=O)OC(C)C)ccc2c3c(c(=O)oc12)CCC3	none
O=C(CSc1ncn[nH]1)Nc1nnc(-c2ccccc2)s1	RORA act 56
N#Cc1c(N)oc(-c2ccc3c(c2)OCO3)c1-c1ccc2c(c1)OCO2	none (no result: JNK3 blocker)
Cc1cc(NC(=O)C2CCN(S(=O)(=O)c3cnc[nH]3)CC2)ccc1Br	none
COc1cccc(/C=N/n2c(C)nc3ccccc32)c1OC	none
O=C(Nc1ccc(Br)cn1)c1ccc2nccnc2c1	SF1 activator 69.1
O=S1(=O)CC(O)C(N2CCC(c3ccccc3)CC2)C1 (stereo not drawn)	none
Cn1c(SCc2ccccc2F)nc2cccnc21	RORA act 80
O=C(Nc1ccc(-c2cn3ccsc3n2)cc1)C1CCCC1	SF1 activator 58
O=C(Nc1cccc(F)c1)c1c(F)c(F)c(F)c(F)c1F	none
O=C1C(c2ccncc2)=C(O)c2ccccc21	JNK3 blocker 56.4
CN(C)CCNc1ncnc2c1cnn2-c1ccc(Cl)cc1	SF1 activator 73
O=S(=O)(Cc1nc2ccccc2s1)c1ccccc1	RORA act 50, SF1 activator 110
CC(=O)Nc1ccc(-c2cc3ccccc3o2)cc1	SF1 activator 61
CCOC(=O)/C=C1\NC(=O)C(C)S1 (stereo not drawn)	none (no result: RORA act, JNK3 blocker, SF1 activator)
O=C(CSc1ncccc1-c1nc2ccccc2[nH]1)N1CCN(c2ccccc2F)CC1	JNK3 blocker 27.9
COc1cccc(NC(=O)c2nn(C)cc2Br)c1	none (no result: RORA act, JNK3 blocker, SF1 activator)
CN(C)c1cccc(C(=O)Nc2cccc(F)c2)c1	SF1 activator 58
COc1cccc(C2C(C#N)=C(N)Oc3cc(C)oc(=O)c32)c1OC (stereo not drawn)	none
Cn1c(C(=O)N2CCN(Cc3ccc4c(c3)OCO4)CC2)cc2c(=O)n(C)c3ccccc3c21	JNK3 blocker 24
COc1ncnc2sc(-c3ccccc3)cc12	SF1 activator 51
CC(=O)Nc1ccc(-c2cn3ccsc3n2)cc1	none
COC(=O)c1c(-c2ccccc2)csc1NC(=O)c1ccco1	RORA act 96
CCOc1ccc(-c2nnn(CC#N)n2)cc1OC	none (no result: RORA act, JNK3 blocker, SF1 activator)
CCc1ccc(NC(=O)c2ccc3nc(N)sc3c2)cc1	none (no result: RORA act, JNK3 blocker, SF1 activator)
O=C(Nc1cccc(F)c1)Nc1ccccn1	RORA act 61, SF1 activator 62 (no result: JNK3 blocker, MT1-MMP txn act)
CC(=O)c1sc(NC(=O)c2ccco2)nc1-c1ccccc1	SF1 activator 70
CCOC(=O)c1cnc(-c2ccccc2)nc1N	SF1 activator 64
Cc1ccc(-n2ncc3c2ncn2c(-c4ccncc4)nnc32)cc1	none
C=CCn1cnc2c(NCc3ccccc3)ncnc21	SF1 activator 64.9
c1ccc(-n2ncc3c(NCc4cccs4)ncnc32)cc1	SF1 activator 51
CC(=O)Nc1cccc(NC(=O)c2cc3ccccc3o2)c1	SF1 activator 87
Cn1c(=O)c2c3c(sc2n2c(SCc4ccc5c(c4)OCO5)nnc12)COC(C)(C)C3	none
CC(C)N(C(=O)C(=O)c1cccn1-c1ccccc1C#N)C(C)C	none (no result: RORA act, JNK3 blocker, SF1 activator)
Cc1ccccc1OCc1nc(-c2ccccc2)no1	SF1 activator 71

Screening data deposited in PubChem by several laboratories.
